Several values for one entry are separate records, joined by “and”; a condition that tells them apart may be missing. Equal values may be shown once. Entries after “also recorded” stand apart in the source; their conditions may differ. Activity calls are given as the source filed them. No cut-off for these calls is given here.
Experiments:
[1] = molecular target: Phosphatidylinositol 4,5-bisphosphate 3-kinase catalytic subunit gamma isoform (Homo sapiens, UniProt P48736); assay: Inhibition of full length human PI3Kgamma using PIP2 as substrate after 30 mins by TR-FRET assay
Procedure, shortened: (§1)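 In vitro kinase assay run against each Class I PI3K isoform, with ATP at 2×Km steady-state concentration; IC50 values are the average of at least 2 determinations.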

[2] = Volume of distribution at steady state in Sprague-Dawley rat at 1 mg/kg, iv by ESI-LC/MS/MS analysis; assay type: ADME, organism-based; details: in vivo, read-out: Vdss
[3] = MRT in Beagle dog at 1 mg/kg, iv by ESI-LC/MS/MS analysis; assay type: ADME, organism-based, Canis lupus familiaris; details: in vivo
[4] = Terminal half life in cynomolgus monkey at 1 mg/kg, iv by ESI-LC/MS/MS analysis; assay type: ADME, organism-based, Macaca fascicularis; details: in vivo, read-out: beta t1/2 (converted)
[5] = Terminal half life in rhesus monkey at 1 mg/kg, iv by ESI-LC/MS/MS analysis; assay type: ADME, organism-based, Macaca mulatta; details: in vivo, read-out: beta t1/2 (converted)
[6] = system: Cytochrome P450; assay: Inhibition of human CYP450 at 25 uM; assay type: ADME, protein assay
[7] = Oral bioavailability in Sprague-Dawley rat at 5 mg/kg by ESI-LC/MS/MS analysis; assay type: ADME, organism-based; details: in vivo
[8] = Conformation stability assessed as rate constant for (P)-4-(1-(5,8-difluoroquinolin-4-yl)-2-methyl-4-(4H-1,2,4-triazol-3-yl)-1H-benzo[d]imidazol-6-yl)-3-fluoropyridin-2-amine formation at 10 mg at 120 degC by chiral SFC analysis; assay type: physicochemical
[9] = Efflux ratio of apparent permeability in human Caco2 cells at 10 uM after 1 to 2 hrs by LC/MS/MS analysis; assay type: ADME, cell-based; details: Caco-2
[10] = Volume of distribution at steady state in Beagle dog at 1 mg/kg, iv by ESI-LC/MS/MS analysis; assay type: ADME, organism-based, Canis lupus familiaris; details: in vivo, read-out: Vdss
[11] = Clearance in rhesus monkey at 1 mg/kg, iv by ESI-LC/MS/MS analysis; assay type: ADME, organism-based, Macaca mulatta; details: in vivo
[12] = Clearance in Beagle dog at 1 mg/kg, iv by ESI-LC/MS/MS analysis; assay type: ADME, organism-based, Canis lupus familiaris; details: in vivo
[13] = Terminal half life in Beagle dog at 1 mg/kg, iv by ESI-LC/MS/MS analysis; assay type: ADME, organism-based, Canis lupus familiaris; details: in vivo, read-out: beta t1/2 (converted)
[14] = molecular target: Voltage-gated inwardly rectifying potassium channel KCNH2 (Homo sapiens, UniProt Q12809); assay: Inhibition of human ERG at 25 uM
[15] = Clearance in Sprague-Dawley rat at 1 mg/kg, iv by ESI-LC/MS/MS analysis; assay type: ADME, organism-based; details: in vivo
[16] = molecular target: T1, Aldehyde oxidase (Homo sapiens, UniProt Q06278); assay: Drug metabolism in human hepatocytes assessed as AO-mediated 4-(6-(2-amino-3-fluoropyridin-4-yl)-2-methyl-4-(4H-1,2,4-triazol-3-yl)-1H-benzo[d]imidazol-1-yl)-5,8-difluoroquinolin-2(1H)-one metabolite formation at 0.5 uM measured up to 250 mins by UHPLC-HRMS based assay; assay type: ADME, cell-based
T1 sequence (Q06278 whole entry): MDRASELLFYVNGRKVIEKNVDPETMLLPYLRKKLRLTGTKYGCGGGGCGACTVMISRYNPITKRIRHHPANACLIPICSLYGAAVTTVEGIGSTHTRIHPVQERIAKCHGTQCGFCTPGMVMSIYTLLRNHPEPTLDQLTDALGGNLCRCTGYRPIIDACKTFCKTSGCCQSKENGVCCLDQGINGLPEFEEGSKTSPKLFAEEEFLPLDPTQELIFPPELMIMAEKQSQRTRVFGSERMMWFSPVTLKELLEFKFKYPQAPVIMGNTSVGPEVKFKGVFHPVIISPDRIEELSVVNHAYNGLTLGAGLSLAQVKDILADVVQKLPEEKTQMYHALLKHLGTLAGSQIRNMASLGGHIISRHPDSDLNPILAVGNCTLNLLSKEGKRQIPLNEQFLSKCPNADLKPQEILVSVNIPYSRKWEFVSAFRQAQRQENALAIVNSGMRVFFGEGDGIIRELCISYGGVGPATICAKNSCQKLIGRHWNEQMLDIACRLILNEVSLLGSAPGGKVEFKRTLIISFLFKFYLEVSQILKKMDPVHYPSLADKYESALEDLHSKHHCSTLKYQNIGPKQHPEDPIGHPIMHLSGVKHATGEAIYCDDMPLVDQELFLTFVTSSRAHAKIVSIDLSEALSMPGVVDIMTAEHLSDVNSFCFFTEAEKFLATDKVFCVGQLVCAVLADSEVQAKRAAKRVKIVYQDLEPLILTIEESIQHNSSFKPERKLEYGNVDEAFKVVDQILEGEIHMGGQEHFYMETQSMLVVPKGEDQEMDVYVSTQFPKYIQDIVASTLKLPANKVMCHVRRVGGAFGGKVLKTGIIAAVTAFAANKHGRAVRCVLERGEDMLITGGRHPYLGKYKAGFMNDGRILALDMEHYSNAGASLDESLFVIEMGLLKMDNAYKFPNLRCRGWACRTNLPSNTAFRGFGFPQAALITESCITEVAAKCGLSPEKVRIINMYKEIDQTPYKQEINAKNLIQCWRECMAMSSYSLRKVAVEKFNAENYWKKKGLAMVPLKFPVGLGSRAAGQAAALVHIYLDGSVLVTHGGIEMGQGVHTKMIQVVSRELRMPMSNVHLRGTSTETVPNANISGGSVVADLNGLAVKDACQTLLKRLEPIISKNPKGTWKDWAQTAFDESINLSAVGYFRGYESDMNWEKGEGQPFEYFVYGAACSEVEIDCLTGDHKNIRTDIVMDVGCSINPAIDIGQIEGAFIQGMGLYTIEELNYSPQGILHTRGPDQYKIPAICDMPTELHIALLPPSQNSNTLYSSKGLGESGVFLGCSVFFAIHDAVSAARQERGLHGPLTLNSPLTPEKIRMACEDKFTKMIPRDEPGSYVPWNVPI

[17] = Intrinsic clearance in human liver microsomes at 1 uM measured in presence of NADPH/UDPGA by UHPLC-HRMS based assay; assay type: ADME, Microsome
[18] = Oral bioavailability in cynomolgus monkey at 5 mg/kg by ESI-LC/MS/MS analysis; assay type: ADME, organism-based, Macaca fascicularis; details: in vivo
[19] = Terminal half life in Sprague-Dawley rat at 1 mg/kg, iv by ESI-LC/MS/MS analysis; assay type: ADME, organism-based; details: in vivo, read-out: beta t1/2 (converted)
[20] = Fraction unbound in Beagle dog plasma; assay type: ADME, cell-free, Canis lupus familiaris
[21] = Clearance in cynomolgus monkey at 1 mg/kg, iv by ESI-LC/MS/MS analysis; assay type: ADME, organism-based, Macaca fascicularis; details: in vivo
[22] = MRT in rhesus monkey at 1 mg/kg, iv by ESI-LC/MS/MS analysis; assay type: ADME, organism-based, Macaca mulatta; details: in vivo
[23] = molecular target: T1, Aldehyde oxidase; assay: Drug metabolism in human hepatocytes assessed as AO-mediated triazole oxidation at 0.5 uM measured up to 250 mins by UHPLC-HRMS based assay; assay type: ADME, cell-based
[24] = Fraction unbound in Sprague-Dawley rat plasma; assay type: ADME, cell-free
[25] = molecular target: Phosphatidylinositol 4,5-bisphosphate 3-kinase catalytic subunit beta isoform (Homo sapiens) (UniProt P42338); assay: Inhibition of partial length human PI3Kbeta expressed in mammalian system at 10 uM by active site-directed competition binding based KINOMEscan assay
Procedure, shortened: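 Active-site-directed competition binding assay across more than 400 human kinases, with compound tested at 10 µM.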

[26] = Volume of distribution at steady state in rhesus monkey at 1 mg/kg, iv by ESI-LC/MS/MS analysis; assay type: ADME, organism-based, Macaca mulatta; details: in vivo, read-out: Vdss
[27] = Volume of distribution at steady state in cynomolgus monkey at 1 mg/kg, iv by ESI-LC/MS/MS analysis; assay type: ADME, organism-based, Macaca fascicularis; details: in vivo, read-out: Vdss
[28] = MRT in Sprague-Dawley rat at 1 mg/kg, iv by ESI-LC/MS/MS analysis; assay type: ADME, organism-based; details: in vivo
[29] = Fraction unbound in rhesus monkey plasma; assay type: ADME, cell-free, Macaca mulatta
[30] = MRT in cynomolgus monkey at 1 mg/kg, iv by ESI-LC/MS/MS analysis; assay type: ADME, organism-based, Macaca fascicularis; details: in vivo
[31] = molecular target: T1, Aldehyde oxidase; assay: Drug metabolism in human liver cytosol assessed as AO-mediated 4-(6-(2-amino-3-fluoropyridin-4-yl)-2-methyl-4-(4H-1,2,4-triazol-3-yl)-1H-benzo[d]imidazol-1-yl)-5,8-difluoroquinolin-2(1H)-one metabolite formation at 0.5 uM measured after 2 hrs by UHPLC-HRMS based assay; assay type: ADME, subcellular
[32] = Permeability across apical to basolateral side in human Caco2 cells at 10 uM after 1 to 2 hrs by LC/MS/MS analysis; assay type: ADME, cell-based; details: Caco-2, read-out: permeability
[33] = Fraction unbound in cynomolgus monkey plasma; assay type: ADME, cell-free, Macaca fascicularis
[34] = molecular target: PI3K p110 beta/p85 alpha (Homo sapiens, UniProt P42338); assay: Inhibition of full length human His-tagged p110beta/p85alpha using PIP2 as substrate after 30 mins by TR-FRET assay; assay type: protein-complex assay; procedure, shortened: as §1
[35] = molecular target: PI3-kinase p110-alpha/p85-alpha (Homo sapiens, UniProt P42336); assay: Inhibition of full length human p110alpha/p85alpha using PIP2 as substrate after 30 mins by TR-FRET assay; assay type: protein-complex assay; procedure, shortened: as §1
[36] = molecular target: PI3-kinase p110-delta/p85-alpha (Homo sapiens, UniProt O00329); assay: Inhibition of full length human p110delta/p85alpha using PIP2 as substrate after 30 mins by TR-FRET assay; assay type: protein-complex assay; procedure, shortened: as §1

Phosphatidylinositol 4,5-bisphosphate 3-kinase catalytic subunit gamma isoform, sequence (P48736 whole entry, canonical isoform): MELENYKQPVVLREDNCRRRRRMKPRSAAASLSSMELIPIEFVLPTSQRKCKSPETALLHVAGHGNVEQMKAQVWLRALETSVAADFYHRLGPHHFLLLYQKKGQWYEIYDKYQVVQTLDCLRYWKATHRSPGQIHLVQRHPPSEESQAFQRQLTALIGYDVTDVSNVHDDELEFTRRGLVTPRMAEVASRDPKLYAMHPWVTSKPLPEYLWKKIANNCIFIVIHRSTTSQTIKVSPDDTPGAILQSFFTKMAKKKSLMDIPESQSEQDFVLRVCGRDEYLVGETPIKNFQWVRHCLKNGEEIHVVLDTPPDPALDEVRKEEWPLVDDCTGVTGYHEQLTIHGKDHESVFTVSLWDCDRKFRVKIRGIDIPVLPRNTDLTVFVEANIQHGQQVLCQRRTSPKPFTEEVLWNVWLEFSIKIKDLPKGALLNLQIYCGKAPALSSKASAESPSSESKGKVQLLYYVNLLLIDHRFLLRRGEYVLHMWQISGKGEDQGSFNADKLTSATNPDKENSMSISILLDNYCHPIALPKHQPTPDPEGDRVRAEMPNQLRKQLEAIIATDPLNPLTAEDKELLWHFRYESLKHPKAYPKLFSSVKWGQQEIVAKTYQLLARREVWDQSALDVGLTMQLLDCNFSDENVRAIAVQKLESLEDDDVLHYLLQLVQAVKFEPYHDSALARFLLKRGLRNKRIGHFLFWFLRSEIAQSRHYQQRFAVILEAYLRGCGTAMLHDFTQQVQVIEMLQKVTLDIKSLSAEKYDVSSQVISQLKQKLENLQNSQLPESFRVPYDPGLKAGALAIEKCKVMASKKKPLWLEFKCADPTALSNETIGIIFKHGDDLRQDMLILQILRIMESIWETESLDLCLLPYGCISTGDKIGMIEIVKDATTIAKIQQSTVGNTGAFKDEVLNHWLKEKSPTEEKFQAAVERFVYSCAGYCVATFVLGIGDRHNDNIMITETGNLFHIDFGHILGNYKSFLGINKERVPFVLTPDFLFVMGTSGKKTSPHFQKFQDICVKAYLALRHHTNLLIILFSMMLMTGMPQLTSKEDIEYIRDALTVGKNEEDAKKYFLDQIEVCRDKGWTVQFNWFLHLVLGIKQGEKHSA
Phosphatidylinositol 4,5-bisphosphate 3-kinase catalytic subunit beta isoform (Homo sapiens), sequence (P42338 whole entry, looked up, canonical isoform): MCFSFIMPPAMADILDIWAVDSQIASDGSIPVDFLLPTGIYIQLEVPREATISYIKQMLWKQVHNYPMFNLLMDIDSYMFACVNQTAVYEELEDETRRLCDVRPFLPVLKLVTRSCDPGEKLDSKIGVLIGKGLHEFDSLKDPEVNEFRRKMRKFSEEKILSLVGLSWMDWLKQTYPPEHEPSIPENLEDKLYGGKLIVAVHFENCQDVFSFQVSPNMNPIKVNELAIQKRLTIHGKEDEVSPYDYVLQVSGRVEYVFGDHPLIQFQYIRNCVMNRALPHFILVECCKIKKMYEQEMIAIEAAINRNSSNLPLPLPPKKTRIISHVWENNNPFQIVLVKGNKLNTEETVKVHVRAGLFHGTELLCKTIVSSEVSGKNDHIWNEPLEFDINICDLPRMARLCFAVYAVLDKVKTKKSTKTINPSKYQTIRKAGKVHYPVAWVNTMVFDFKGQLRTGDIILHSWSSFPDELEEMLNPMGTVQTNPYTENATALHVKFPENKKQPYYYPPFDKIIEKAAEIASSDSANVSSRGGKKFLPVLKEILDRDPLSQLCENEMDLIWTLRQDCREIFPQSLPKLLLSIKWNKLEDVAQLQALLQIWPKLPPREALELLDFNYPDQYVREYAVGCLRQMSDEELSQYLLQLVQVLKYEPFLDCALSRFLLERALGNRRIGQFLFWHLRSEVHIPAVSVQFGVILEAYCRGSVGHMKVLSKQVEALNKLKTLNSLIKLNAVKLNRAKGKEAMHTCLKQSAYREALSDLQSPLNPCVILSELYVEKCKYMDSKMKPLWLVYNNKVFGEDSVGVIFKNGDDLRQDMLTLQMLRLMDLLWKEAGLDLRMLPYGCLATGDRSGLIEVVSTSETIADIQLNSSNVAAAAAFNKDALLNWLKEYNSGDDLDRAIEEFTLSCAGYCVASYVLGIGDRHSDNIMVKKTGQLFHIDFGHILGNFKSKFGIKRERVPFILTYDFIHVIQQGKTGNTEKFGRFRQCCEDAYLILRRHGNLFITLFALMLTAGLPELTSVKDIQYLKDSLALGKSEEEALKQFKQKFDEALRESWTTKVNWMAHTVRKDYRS
PI3K p110 beta/p85 alpha, sequence (P27986 whole entry): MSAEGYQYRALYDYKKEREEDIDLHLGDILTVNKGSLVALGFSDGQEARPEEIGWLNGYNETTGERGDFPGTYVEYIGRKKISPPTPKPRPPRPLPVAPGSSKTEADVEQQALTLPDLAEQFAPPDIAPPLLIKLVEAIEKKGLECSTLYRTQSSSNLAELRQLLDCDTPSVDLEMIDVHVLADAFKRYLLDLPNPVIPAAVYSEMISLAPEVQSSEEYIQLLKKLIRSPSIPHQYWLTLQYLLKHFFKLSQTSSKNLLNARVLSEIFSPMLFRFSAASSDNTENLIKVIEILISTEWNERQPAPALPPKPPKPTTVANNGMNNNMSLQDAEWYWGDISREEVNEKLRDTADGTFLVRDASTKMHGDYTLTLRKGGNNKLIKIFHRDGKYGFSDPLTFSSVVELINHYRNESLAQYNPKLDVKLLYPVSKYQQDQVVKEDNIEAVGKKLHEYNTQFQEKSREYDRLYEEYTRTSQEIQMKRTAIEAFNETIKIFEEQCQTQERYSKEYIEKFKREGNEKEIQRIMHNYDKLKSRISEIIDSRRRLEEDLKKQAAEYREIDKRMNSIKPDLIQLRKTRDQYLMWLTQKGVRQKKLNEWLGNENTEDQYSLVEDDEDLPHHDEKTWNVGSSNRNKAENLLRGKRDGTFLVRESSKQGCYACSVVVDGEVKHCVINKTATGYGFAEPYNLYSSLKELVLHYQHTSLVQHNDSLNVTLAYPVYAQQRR
PI3K p110 beta/p85 alpha, sequence (P42338 whole entry): as the sequence (P42338 whole entry, looked up, canonical isoform) above
PI3-kinase p110-alpha/p85-alpha, sequence (P27986 whole entry): as the sequence (P27986 whole entry) above
PI3-kinase p110-alpha/p85-alpha, sequence (P42336 whole entry): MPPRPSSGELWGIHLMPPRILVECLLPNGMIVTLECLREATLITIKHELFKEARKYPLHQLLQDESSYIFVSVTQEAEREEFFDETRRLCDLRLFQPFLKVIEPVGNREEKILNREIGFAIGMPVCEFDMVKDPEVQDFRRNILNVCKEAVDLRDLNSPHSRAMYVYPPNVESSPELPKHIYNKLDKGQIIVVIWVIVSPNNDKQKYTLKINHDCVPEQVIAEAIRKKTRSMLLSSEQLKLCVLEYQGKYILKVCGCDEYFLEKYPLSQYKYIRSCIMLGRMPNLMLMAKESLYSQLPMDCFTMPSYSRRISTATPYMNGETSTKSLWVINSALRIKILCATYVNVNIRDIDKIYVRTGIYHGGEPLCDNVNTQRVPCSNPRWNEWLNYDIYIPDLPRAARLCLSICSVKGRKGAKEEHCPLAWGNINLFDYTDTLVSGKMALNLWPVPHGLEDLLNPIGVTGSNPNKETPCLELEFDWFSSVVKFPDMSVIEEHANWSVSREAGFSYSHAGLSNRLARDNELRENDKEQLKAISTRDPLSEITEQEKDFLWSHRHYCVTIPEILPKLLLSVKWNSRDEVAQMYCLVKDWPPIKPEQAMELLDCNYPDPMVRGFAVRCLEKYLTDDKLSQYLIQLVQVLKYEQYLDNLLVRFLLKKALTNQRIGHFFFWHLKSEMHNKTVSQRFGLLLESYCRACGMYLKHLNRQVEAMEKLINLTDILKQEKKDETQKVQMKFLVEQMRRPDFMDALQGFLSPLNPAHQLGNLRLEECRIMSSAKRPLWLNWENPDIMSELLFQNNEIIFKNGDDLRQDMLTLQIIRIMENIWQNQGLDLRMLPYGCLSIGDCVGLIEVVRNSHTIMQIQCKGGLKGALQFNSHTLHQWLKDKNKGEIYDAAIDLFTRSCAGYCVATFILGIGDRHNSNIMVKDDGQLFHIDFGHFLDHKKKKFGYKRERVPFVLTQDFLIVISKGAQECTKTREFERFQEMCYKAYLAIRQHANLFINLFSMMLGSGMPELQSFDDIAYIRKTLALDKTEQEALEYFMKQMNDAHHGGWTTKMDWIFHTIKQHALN

Structure (SMILES): Cc1nc2c(-c3nnc[nH]3)cc(-c3ccnc(N)c3F)cc2n1-c1ccnc2c(F)ccc(F)c12
- IC50 [1]: > 10 µM and 4.27 µM and 4.16 µM
- Vd [2]: 2.68 L/kg
- MRT [3]: 4.04 h
- half-life [4]: 5.17 h
- half-life [5]: 6.04 h
- inhibition (INH) [6]: Not Active
- bioavailability [7]: 60.4%
- K [8]: 2.64 ×10⁻⁷ /s
- efflux ratio at 10 µM [9]: < 1.5
- Vd [10]: 0.89 L/kg
- clearance [11]: 1.67 mL/min/kg
- clearance [12]: 3.67 mL/min/kg
- half-life [13]: 3.61 h
- inhibition (INH) [14]: Not Active
- clearance [15]: 11.3 mL/min/kg
- Drug metabolism [16]: Metabolite_Detected
- CLint scaled at 1 µM ([17]; liver microsomes, read-out: CLH (converted)): 2.5 mL/min/kg
- CLH ([17]; microsomes, 1 µM): < 2 mL/min/kg
- bioavailability [18]: 64.2%
- half-life [19]: 9.55 h
- fraction unbound [20]: 0.078
- clearance [21]: 1.83 mL/min/kg
- MRT [22]: 6.2 h
- Drug metabolism [23]: Metabolite_Detected
- Stability [23]: Stable
- fraction unbound [24]: 0.19
- inhibition [25]: Active
- Vd [26]: 0.63 L/kg
- Vd [27]: 0.45 L/kg
- MRT [28]: 3.87 h
- fraction unbound [29]: 0.072
- MRT [30]: 4.3 h
- Drug metabolism [31]: Metabolite_Notdetected; also recorded: Metabolite_Detected
- Papp A→B at 10 µM [32]: 17 ×10⁻⁶ cm/s
- fraction unbound [33]: 0.062

Structure (SMILES): Nc1nccc(-c2cc(-c3nnc[nH]3)c3ncn(-c4ccnc5c(F)ccc(F)c45)c3c2)c1F
- IC50 [1]: 0.44 µM
- IC50 [34]: 0.011 µM
- IC50 [35]: 0.233 µM
- IC50 [36]: 0.067 µM

Source: ChEMBL document CHEMBL4325835, “Atropisomerism by Design: Discovery of a Selective and Stable Phosphoinositide 3-Kinase (PI3K) β Inhibitor” (J Med Chem, 2018)
